Consider one compound from ChEMBL document CHEMBL4765486, “Novel Nonsecosteroidal Vitamin D Receptor Modulator Combined with Gemcitabine Enhances Pancreatic Cancer Therapy through Remodeling of the Tumor Microenvironment” (J Med Chem, 2021).

The structures appear in SMILES notation. Active and inactive are the calls of the source. Unless noted, the calls are words filed in the database; no cut-off is given here. Bounds are passed on as bounds.

The subject of series [1] is LTC-14. Put plainly: Inhibition of rat LTC-14 cells activation assessed as inhibition of Periodin-mRNA expression at 0.5 uM treated under conditioned media of DSL-6A/C1 cells for 24 hrs by q-PCR analysis. The format is functional, cell-based. Summed up:
(§1)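 LTC-14 PSCs were exposed for 24 h to conditioned medium from rat DSL-6A/C1 cancer cells containing compound at 0.5 μM. Pdgfa, Pdgfb, Fgf2, Hgf and Periodin mRNA were quantified by RT-qPCR. Three repeats, mean ± SD versus CM alone.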

The nature of series [2]: Cytotoxicity against rat DSL-6A/C1 cells assessed as reduction in cell proliferation at 0.5 uM incubated for 24 hrs by MTT assay. The conditions noted are these: dsl-6a/c1, 24 h. The format is cell-based. For orientation: Tetrazolium dyes change colour on reduction, which living cells bring about.
Series [3] deals with LTC-14. Put plainly: Inhibition of rat LTC-14 cells activation assessed decrease in TGF-beta1 induced Acta2 mRNA expression at 0.5 uM incubated for 24 hrs by q-PCR analysis. In kind it is functional, cell-based. Summed up: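 Immortalized rat PSC line LTC-14, about 1×10^5 cells per well, was grown 24 h at 37 °C in 5% CO2. Cells then received compound (0.5 μM) plus TGF-β1 for 24 h; TGF-β1 is stated as 0.5 ng/mL in the text and 5 ng/mL in the methods. Col1a1 and Acta2 mRNA were measured by RT-qPCR. Mean ± SD versus TGF-β1 alone.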

Series [4] concerns DSL-6A/C1. Put plainly: Potentiation of gemcitabine-induced antitumor activity against luciferase-tagged rat DSL-6A/C1 cells and GFP-tagged LTC-14 cells co-inoculated in orthotropic xenograft BALB/c nude mouse model of pancreatic cancer assessed as reduction in tumor volume at 500 ug/kg, ip administered once every 3 days for 12 days coadministered with gemcitabine at 100 mg/kg and measured after 3 days post last dose by IVIS optical imaging analysis. The conditions noted are these: dose 500.0 µg/kg, time 12.0 day. The format is functional, organism-based. Summed up:
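DSL-6A/C1-luci and LTC-14-GFP cells were co-inoculated orthotopically into the pancreas of nude mice, n=5 per group. Treatment began 7 days after grafting (methods) or 14 days (text). Gemcitabine 100 mg/kg ip every 3 days, alone or with compound 500 μg/kg or calcipotriol 60 μg/kg in ethanol/polyoxyethylene castor oil/saline (1:1:18), for 12 days. Tumour growth was followed by bioluminescence imaging.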

Series [5] deals with T1, Vitamin D3 receptor (Homo sapiens) (UniProt P11473).
T1 sequence (whole entry): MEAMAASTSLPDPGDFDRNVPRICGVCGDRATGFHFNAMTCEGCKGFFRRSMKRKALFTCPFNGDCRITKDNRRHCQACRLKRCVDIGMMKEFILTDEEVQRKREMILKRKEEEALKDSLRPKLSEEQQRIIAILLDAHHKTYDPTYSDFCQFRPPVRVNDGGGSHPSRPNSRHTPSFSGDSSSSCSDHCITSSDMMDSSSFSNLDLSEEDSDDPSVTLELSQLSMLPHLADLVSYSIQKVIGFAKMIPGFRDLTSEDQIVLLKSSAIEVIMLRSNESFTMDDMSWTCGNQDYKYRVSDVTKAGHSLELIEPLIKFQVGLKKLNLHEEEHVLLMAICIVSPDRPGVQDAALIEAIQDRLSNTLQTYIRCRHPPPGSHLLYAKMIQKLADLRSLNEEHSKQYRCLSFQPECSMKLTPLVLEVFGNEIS
Put plainly: Binding affinity to VDR (unknown origin) at 1 uM by fluorescence polarization assay relative to calcipotriol. The note with it: filed as agonist. Summed up:
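PolarScreen VDR competitor fluorescence polarization assay with compounds at 1 μM in triplicate. Read-out used 535 nm excitation and 590 nm emission filters.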

Series [6] deals with LTC-14. Put plainly: Inhibition of rat LTC-14 cells activation assessed as inhibition of Hgf mRNA expression at 0.5 uM treated under conditioned media of DSL-6A/C1 cells for 24 hrs by q-PCR analysis. In kind it is functional, cell-based. Summed up:
as §1

Series [7] deals with DSL-6A/C1. Put plainly: Potentiation of gemcitabine-induced antitumor activity against luciferase-tagged rat DSL-6A/C1 cells and GFP-tagged LTC-14 cells co-inoculated in orthotropic xenograft BALB/c nude mouse model of pancreatic cancer assessed as decrease in density of tumor tissue at 500 ug/kg, ip administered once every 3 days for 12 days coadministered with gemcitabine at 100 mg/kg and measured after 3 days post last dose by hematoxylin and eosin staining based assay. The conditions noted are these: dose 500.0 µg/kg, time 12.0 day. In kind it is functional, organism-based. Summed up: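 In the same orthotopic co-inoculation model, mice received gemcitabine 100 mg/kg ip every 3 days plus compound 500 μg/kg ip for 12 days. Animals were sacrificed 3 days after the last dose. Pancreatic tumour sections were stained with H&E for tissue structure and with Masson's trichrome for collagen deposition, imaged at ×100.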

Series [8] can be described thus: Cytotoxicity against rat LTC-14 cells assessed as reduction in cell proliferation incubated for 24 hrs by MTT assay. In kind it is cell-based. The note with it: LTC-14, 24 h.
Series [9] concerns the target T1, Vitamin D3 receptor (Homo sapiens). Put plainly: Agonist activity at VDR (unknown origin) expressed in HEK293 cells co-transfected with pGL4.27-SPP3-Luc and CMV-hRXRalpha and pCMX-Renilla plasmids after 24 hrs by dual luciferase reporter gene assay. The format is cell-based. The note with it: filed as agonist, dose 0.0001-1 µM. Summed up: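 HEK293 cells in 48-well plates were transfected per well with 40 ng TK-Spp×3-LUC reporter, 20 ng pCMX-Renilla, 30 ng pENTER-CMV-hRXRα and 100 ng pCMX-VDR using Lipofectamine 2000. Compounds were added 8 h post-transfection, and dual-luciferase activity was read 24 h later. Firefly signal was normalised to Renilla. The experiment was run three times.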

Series [10] deals with LTC-14. Put plainly: Inhibition of rat LTC-14 cells activation assessed decrease in TGF-beta1 induced collagen 1 protein expression at 0.5 uM incubated for 24 hrs by Western blot analysis. The format is functional, cell-based. Summed up:
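LTC-14 cells were treated for 24 h with compound (0.5 μM) plus TGF-β1 (0.5 ng/mL in the text, 5 ng/mL in the methods). Lysates were run on 10% SDS-PAGE, transferred to PVDF and probed with rabbit anti-collagen I, with β-actin as reference. Bands were quantified by densitometry versus TGF-β1 alone.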
(Immunoblotting shows a protein as a band on a membrane.)

For series [11], the system named is DSL-6A/C1. Put plainly: Antiproliferative activity against rat DSL-6A/C1 cells assessed as reduction in cell viability at 0.5 uM incubated for 24 hrs compound treated LTC-14-CM cells by MTT assay. The format is functional, cell-based. Summed up: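 LTC-14 PSCs were pretreated with compound for 24 h. Their collected supernatant was used to culture DSL-6A/C1 cells, and proliferation was read by MTT: 4 h incubation with MTT (5 mg/mL stock), absorbance at 570 nm. Run in triplicate, compared with untreated PSC-CM.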

The IC50 is the midpoint of a concentration-inhibition curve. Take `CCn1cc(C(CC)(CC)c2ccc(OCC(C)O)c(C)c2)cc1C(=O)NCCN1CCN(C)CC1` (stereo unspecified): the inhibition result in series [1], in series [3], in [6] and in series [10] was “Active” throughout. The figures for the Activity entry in series [2] and in series [9] were “Non-Toxic” and “Dose-dependent effect”, respectively. Besides, the TGI result in series [4] was “Active”. The RBA in series [5] was found to be 89%. The outcome in series [7] and in series [11] was Active. Further, in series [8], the IC50 is over 10 µM.
